The text below walks through data of ChEMBL document CHEMBL4017498, “Pilot in Vivo Structure-Activity Relationship of Dihydromethysticin in Blocking 4-(Methylnitrosamino)-1-(3-pyridyl)-1-butanone-Induced O6-Methylguanine and Lung Tumor in A/J Mice” (J Med Chem, 2017).

Data set [1] deals with Mus musculus. The experiment in a line: Reduction in NNK-induced O6-methylguanine DNA adduct formation in A/J mouse lung at 200 ppm administered with AIN-93 G powder for 7 days followed by NNK-induction on day 7 post dose measured after 4 hrs by LC-ESI-MS/MS method relative to control. The format is functional. Set-up: scale not given: the % may be the effect or the level left. The gist of the method: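 Female A/J mice (6–7 weeks, one-week acclimation) fed AIN-93G powdered diet with 200 ppm compound from Day 0 (ethanol-processed diet for controls; n=3 per treatment, n=6 NNK control). Single i.p. NNK, 100 mg/kg in saline, on Day 7; lungs collected 4 h later. DNA isolated from half lung; O6-mG quantified by LC-MS/MS. Mean ± SD; one-way ANOVA with Dunnett's test versus NNK control.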

In data set [2] the test system is Mus musculus. The experiment in a line: Reduction in NNK-induced long-term lung adenoma formation in A/J mouse at 25 ppm administered with AIN-M powder […] followed by NNK induction on day 7 at 100 mg/kg during compound dosing and […] post last dose measured after day 119 relative to control. The format is functional. Set-up: scale not given: the % may be the effect or the level left. The method in brief: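 Female A/J mice fed AIN-93G powder diet with compound at 25 ppm (added in ethanol, vacuum-dried, dose checked by HPLC). NNK in saline given i.p. at 100 and 67 mg/kg on Day 7 and Day 14. Treated diet stopped 24 h after the last NNK, then AIN-M diet. On Day 119, surface lung adenomas were counted blinded by a pathologist. Mean ± SD; one-way ANOVA with Dunnett's test vs NNK control.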

Data set [3] deals with Mus musculus. The data set is described as follows: Toxicity in NNK-induced long-term lung adenoma A/J mouse model assessed as effect on liver weight at 25 ppm administered with AIN-M powder […] followed by NNK induction on day 7 at 100 mg/kg during compound dosing and […] post last dose measured after day 119. The format is organism-based. To be noted: in vivo, po. The gist of the method: (§1)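 Female A/J mice fed AIN-93G diet with compound at 25 ppm. NNK given i.p. at 100 and 67 mg/kg on Day 7 and Day 14. Switched to AIN-M diet 24 h after the last NNK. On Day 119, mice were weighed, euthanized with CO2, and livers excised and weighed. Relative liver weight is liver weight divided by bodyweight for each mouse.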

The test system of data set [4] is Mus musculus. The experiment in a line: Toxicity in NNK-induced long-term lung adenoma A/J mouse model assessed as effect on liver weight at 25 ppm administered with AIN-M powder for […] followed by NNK induction on day 7 at 100 mg/kg during compound dosing and […] post last dose measured after day 119 relative to body weight. The format is organism-based. To be noted: in vivo, po. The gist of the method:
as §1

The subject of data set [5] is Mus musculus. The data set is described as follows: Toxicity in NNK-induced long-term lung adenoma A/J mouse model assessed as effect on body weight at 25 ppm administered with AIN-M powder […] followed by NNK induction on day 7 at 100 mg/kg during compound dosing and […] at 67 mg/kg post last dose measured every once a week during compound dosing. It counts as organism-based. Conditions: in vivo, po. The method in brief:
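Female A/J mice fed AIN-93G diet with compound at 25 ppm. NNK given i.p. at 100 mg/kg on Day 7 and 67 mg/kg on Day 14. Treated diet ended 24 h after the last NNK, followed by AIN-M diet. Bodyweight recorded once weekly and food intake twice weekly through Day 119.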

A short description of data set [6]: Drug level in mouse liver microsomes treated with (+)DHM assessed as CYP450-mediated compound formation by LC-MS/MS method. It counts as ADME. On the technique in general: Liver microsomes are vesicles of endoplasmic reticulum, rich in cytochrome P450 enzymes.
The test system of data set [7] is Liver. The data set is described as follows: Drug level in mouse liver microsomes treated with (+)DHM by LC-MS/MS method. The format is ADME, microsome.
Data set [8] is described as follows: Drug metabolism in mouse liver microsomes assessed as CYP450-mediated 7-(3,4-dihydroxyphenyl)-5-hydroxy-3-methoxyhept-2-enoic acid formation by LC-MS/MS method. It counts as ADME.
Data set [9] concerns Liver. The data set is described as follows: Drug metabolism in mouse liver microsomes assessed as 7-(benzo[d][1,3]dioxol-5-yl)-5-hydroxy-3-methoxyhept-2-enoic acid formation by LC-MS/MS method. It counts as ADME, microsome.

For `COC1=CC(=O)OC(CCc2ccc3c(c2)CCC3)C1` (stereo not given), the Activity is on record as 29.6% in data set [1]; 10.1% in [2]; “Non-Toxic” in data set [3]; “Non-Toxic” in [4]; “Non-Toxic” in data set [5].
`CO/C(=C/C(=O)O)CC(O)CCc1ccc(O)c(O)c1` (stereo not given): in data set [6], the Drug metabolism entry is on record as “Metabolite_Detected”.
The compound `COC1=CC(=O)CC(CCc2ccc3c(c2)CCC3)C1` (stereo not given) came in with an Activity in data set [1] of 11.8%.
As to `COC1=CC(=O)CC(CCc2ccc3c(c2)OCO3)C1` (stereo not given), the Activity is recorded as 63.8% in data set [1]; 89.4% in data set [2]; “Non-Toxic” in [3]; “Non-Toxic” in data set [4]; “Non-Toxic” in data set [5].
As for `CO/C(=C/C(=O)O)CC(O)CCc1ccc2c(c1)OCO2` (stereo not given), the Drug metabolism entry in data set [7] is given as “Metabolite_Detected”.
In the case of `COC1=CC(=O)OC(CCc2ccccc2)C1` (racemic), the Activity is given as 16.4% in data set [1]; 6.3% in data set [2]; “Non-Toxic” in data set [3]; “Non-Toxic” in [4]; “Non-Toxic” in data set [5].
Regarding `COC1=CC(=O)OC(CCc2ccc3c(c2)OCO3)C1` (racemic), the Activity is given as 72.3% in data set [1]; 94.2% in data set [2]; “Non-Toxic” in data set [3]; “Non-Toxic” in data set [4]; “Non-Toxic” in data set [5].
In the case of `COC1=CC(=O)O[C@@H](CCc2ccc3c(c2)OCO3)C1` [DIHYDROMETHYSTICIN], the Drug metabolism result in data set [8] and in [9] was “Metabolite_Detected” in each case.
